The target of assay [1] is recombinant ALK kinase domain (aa 1073–1410) (Homo sapiens, UniProt Q9UM73). The assay is described as follows: ELISA-based in vitro kinase assay, recombinant ALK. The format is biochemical. The note with it: 300 μM ATP. The essentials: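 Purified recombinant ALK kinase domain (aa 1073–1410), wild type or L1196M, was incubated with test compound and Mg++-ATP, then loaded onto peptide substrate-coated wells. Reaction ran at 30 °C for 20 min. After washing, phosphopeptide was quantified with anti-phosphotyrosine antibody PY20. IC50 came from nonlinear regression of normalized data. Inhibition mode was assessed from dose–response curves at increasing ATP concentrations.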
(In an ELISA, binding on a coated surface is turned into a signal by an enzyme label.)

Assay [2] relates to Ba/F3 NPM/ALK cells. The assay is described as follows: Ba/F3 NPM/ALK cell proliferation. The format is cell-based. The note with it: read-out: IC50 Ba/F3 NPM/ALK. The essentials:
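Ba/F3 cells stably expressing NPM/ALK variants were made by electroporation, selected with G418 (1 mg/mL), then selected again by IL3 withdrawal. Proliferation was measured by [3H]-thymidine incorporation across a dose range of test compound. IC50 was obtained by nonlinear regression of normalized data.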

The test system of assay [3] is Ba/F3-parental cells. The assay is described as follows: Parental IL3-dependent Ba/F3 cell proliferation. The note with it: Mus musculus, BaF3, read-out: IC50 Ba/F3-parental. The format is cell-based. The essentials: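 Cell growth was read by [3H]-thymidine incorporation across a dose range of test compound. IC50 values come from nonlinear regression curve fitting of normalized data.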

Sequence of recombinant ALK kinase domain (aa 1073–1410) (Q9UM73 1073-1410): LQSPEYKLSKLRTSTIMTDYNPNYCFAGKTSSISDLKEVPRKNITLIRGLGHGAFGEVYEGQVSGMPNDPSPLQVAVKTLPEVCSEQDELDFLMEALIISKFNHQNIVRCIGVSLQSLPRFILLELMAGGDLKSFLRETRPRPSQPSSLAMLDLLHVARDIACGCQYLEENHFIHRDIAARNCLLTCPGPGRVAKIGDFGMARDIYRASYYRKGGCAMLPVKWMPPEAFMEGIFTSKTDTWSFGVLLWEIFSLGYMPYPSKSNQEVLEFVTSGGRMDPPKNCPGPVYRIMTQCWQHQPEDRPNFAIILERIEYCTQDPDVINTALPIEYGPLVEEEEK

As to `CCCC#Cc1ccc2c(n1)[nH]c1ccccc12` [Compound 34], the “IC50 ALK” value in assay [1] (Table 2, 2,6-substituted compounds) was “inactive”.

For `Clc1cnc2[nH]c3ccc(-c4ccc(N5CCOCC5)cn4)cc3c2c1` [Compound 67], the “IC50 ALK” value in assay [1] (Table 3, 3-chloro-6-substituted compounds) is “inactive”.

On to `COc1ccc(-c2ccc3[nH]c4ncc(C=Cc5ccccc5)cc4c3c2)cc1` [Compound 102], for which the IC50 is 2800 nM in assay [2] and greater than 10000 nM in assay [3].

The values above are taken from article PMC9134258 (ACS Omega, 2022).
